Experimental data: ChEMBL document CHEMBL5370689, “Development of Allosteric NIK Ligands from Fragment-Based NMR Screening” (ACS Med Chem Lett, 2023)
The source made the active and inactive calls.

Assays:
[1] = target: T1, Mitogen-activated protein kinase kinase kinase 14 (Homo sapiens, UniProt Q99558); experiment: Binding affinity to biotinylated N-terminal 6His-tagged/TEV cleavage site-fused human NIK by SPR analysis
Procedure, shortened: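 Biotinylated NIK was probed by SPR with no nucleotide added, in dose–response format. Responses were plotted as a binding curve to give Kd, reported as mean ± SEM of two determinations.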
Target sequence in this assay (Q99558 whole entry, the tested form may be a part): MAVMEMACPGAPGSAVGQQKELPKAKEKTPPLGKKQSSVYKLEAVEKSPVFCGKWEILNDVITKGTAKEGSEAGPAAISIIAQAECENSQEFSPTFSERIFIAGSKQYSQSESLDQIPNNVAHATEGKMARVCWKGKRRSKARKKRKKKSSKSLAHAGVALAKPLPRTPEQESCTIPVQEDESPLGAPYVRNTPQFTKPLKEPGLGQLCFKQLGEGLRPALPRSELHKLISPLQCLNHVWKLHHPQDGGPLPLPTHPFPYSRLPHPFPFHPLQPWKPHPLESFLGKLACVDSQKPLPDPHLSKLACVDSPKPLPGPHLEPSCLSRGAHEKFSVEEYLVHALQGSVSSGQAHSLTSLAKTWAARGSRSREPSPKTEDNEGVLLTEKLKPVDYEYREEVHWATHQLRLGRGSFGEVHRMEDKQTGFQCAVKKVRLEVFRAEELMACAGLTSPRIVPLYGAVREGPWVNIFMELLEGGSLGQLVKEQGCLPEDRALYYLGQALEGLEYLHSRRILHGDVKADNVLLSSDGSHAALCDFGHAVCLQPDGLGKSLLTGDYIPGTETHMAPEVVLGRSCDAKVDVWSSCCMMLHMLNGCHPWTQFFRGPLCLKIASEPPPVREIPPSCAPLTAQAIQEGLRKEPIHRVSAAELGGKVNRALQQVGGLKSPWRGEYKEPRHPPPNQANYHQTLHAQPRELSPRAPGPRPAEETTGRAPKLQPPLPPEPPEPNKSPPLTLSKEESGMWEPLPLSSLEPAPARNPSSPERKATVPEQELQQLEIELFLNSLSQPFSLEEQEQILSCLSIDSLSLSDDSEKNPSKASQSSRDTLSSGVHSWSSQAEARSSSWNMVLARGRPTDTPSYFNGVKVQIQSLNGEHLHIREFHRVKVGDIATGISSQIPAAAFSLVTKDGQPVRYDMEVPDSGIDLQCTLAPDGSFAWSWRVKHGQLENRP

[2] = target: T1, Mitogen-activated protein kinase kinase kinase 14; experiment: Binding affinity to biotinylated N-terminal 6His-tagged/TEV cleavage site-fused human NIK in presence of AMP-PNP by SPR analysis
Procedure, shortened: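 Dose–response SPR used biotinylated NIK in the presence of saturating AMP-PNP. Kd came from the fitted binding curve, reported as mean ± SEM of two determinations.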
Target sequence in this assay (Q99558 whole entry, the tested form may be a part): as above

[3] = Aqueous solubility of the compound in K2HPO4 in D2O with 5% DMSO-d6 at pH 7.4 by qNMR spectra analysis; assay type: physicochemical; conditions: K2HPO4 buffer in D2O with 5% DMSO-d6, pH 7.4
[4] = Redox activity of the compound in HEPES/NaCl at pH 7.5 measured after 60 mins in presence of DTT by resazurin reagent based assay; assay type: physicochemical; conditions: pH 7.5, 1 h
Procedure, shortened: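 A plate-based redox assay screened for redox activity as a source of false positives. NSC 663284, a known redox-active molecule, served as the positive control.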

[5] = Aggregation property of the compound in sodium phosphate buffer at pH 7.4 by 1H-NMR spectra analysis; assay type: physicochemical
[6] = target: T1, Mitogen-activated protein kinase kinase kinase 14; experiment: Binding affinity to N-terminal 6His-tagged/TEV cleavage site-fused human NIK assessed as attenuation of spectral signal at 100 uM by 1H-CPMG-NMR analysis relative to control
Target sequence in this assay (Q99558 whole entry, looked up, the tested form may be a part): as the sequence (Q99558 whole entry, the tested form may be a part) above

[7] = target: T1, Mitogen-activated protein kinase kinase kinase 14; experiment: Binding affinity to N-terminal 6His-tagged/TEV cleavage site-fused human NIK assessed as attenuation of spectral signal at 100 uM in presence of AMP-PNP by 1H-CPMG-NMR analysis relative to control
Target sequence in this assay (Q99558 whole entry, looked up, the tested form may be a part): as the sequence (Q99558 whole entry, the tested form may be a part) above

[8] = target: T1, Mitogen-activated protein kinase kinase kinase 14; experiment: Binding affinity to biotinylated N-terminal 6His-tagged/TEV cleavage site-fused human NIK at <500 uM by SPR analysis
Procedure, shortened: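 Biotinylated NIK used as the SPR surface. Each fragment was run at five concentrations, and the responses were fitted to a binding curve to estimate affinity. A 500 µM affinity cut-off was applied.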
Target sequence in this assay (Q99558 whole entry, looked up, the tested form may be a part): as the sequence (Q99558 whole entry, the tested form may be a part) above

| Compound | Kd [1] | Kd [2] | also measured |
| --- | --- | --- | --- |
| COC1CCOc2cc(Cl)ccc21 (stereo not given) | > 1000 µM | > 1000 µM | – |
| OC1(c2ccccc2)CCOc2cc(Cl)ccc21 (stereo not given) | 572 µM | 369 µM | – |
| OC1CCOc2cc(Cl)ccc21 (stereo not given) | 130 µM | 214 µM | solubility [3]: ≥ 5 mM; Activity [4]: Not Active; Activity [5]: Not Active; Activity [6]: > 50%; Activity [7]: > 50%; Activity [8]: Active |
| Cc1cc(Cl)cc2c1C(O)(c1ccccc1)CCO2 (stereo not given) | 367 µM | 717 µM | – |
| CC1(O)CCOc2cc(Cl)ccc21 (stereo not given) | > 1000 µM | > 1000 µM | – |
| Cc1ccc2c(c1)C(O)CCO2 (stereo not given) | > 1000 µM | > 1000 µM | – |
| CCC1(O)CCOc2cc(Cl)ccc21 (stereo not given) | 206 µM | 583 µM | – |
| Cc1cccc2c1OCCC2O (stereo not given) | > 1000 µM | > 1000 µM | – |
| COc1cc(Cl)cc(C)c1C(C)(O)C1CC1 (stereo not given) | 150 µM | 143 µM | – |
| OC1(C2CC2)CCOc2cc(Cl)ccc21 (stereo not given) | 40.4 µM | 290 µM | – |
| Cc1ccc2c(c1)OCCC2O (stereo not given) | > 1000 µM | > 1000 µM | – |
| Cc1cccc2c1C(O)CCO2 (stereo not given) | 134 µM | 131 µM | – |
